We go through seven compounds from ChEMBL document CHEMBL1629416, “Developing dual functional allosteric modulators of GABA(A) receptors” (Bioorg Med Chem, 2010).

Structures are written as SMILES. Where “and” joins values, the source holds several entries; their conditions need not be identical. Equal entries are not always repeated. Calls of active or inactive are those of the source. No cut-off for these calls is given here.

Experiment [1] concerns the target T1, GABA-A receptor; alpha-5/beta-3/gamma-2 (Homo sapiens) (UniProt P18507+P28472+P31644). As to the kind of experiment: Positive allosteric modulation of human alpha5beta3gamma2 GABA receptor expressed in Xenopus laevis oocytes at 1 uM. Particulars: Oocyte. It is filed as cell-based. In outline:
(§1)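 Two-electrode voltage clamp on oocytes expressing human α/β/γ2 subtypes, used 2–10 days after injection. […] Baseline was the mean of three GABA-alone pulses. Result is % modulation, mean ± SEM over individual oocytes.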

Experiment [2] has as its target GABA-A receptor; alpha-2/beta-3/gamma-2 (Homo sapiens) (UniProt P18507+P28472+P47869). As to the kind of experiment: Positive allosteric modulation of human alpha2beta3gamma2 GABA receptor expressed in Xenopus laevis oocytes at 1 uM. It is filed as cell-based. The following applies: Oocyte. In outline: as §1
Experiment [3] concerns the target T2, GABA-A receptor; alpha-3/beta-3/gamma-2 (Homo sapiens, UniProt P18507+P28472+P34903).
T2 sequence (P18507 whole entry): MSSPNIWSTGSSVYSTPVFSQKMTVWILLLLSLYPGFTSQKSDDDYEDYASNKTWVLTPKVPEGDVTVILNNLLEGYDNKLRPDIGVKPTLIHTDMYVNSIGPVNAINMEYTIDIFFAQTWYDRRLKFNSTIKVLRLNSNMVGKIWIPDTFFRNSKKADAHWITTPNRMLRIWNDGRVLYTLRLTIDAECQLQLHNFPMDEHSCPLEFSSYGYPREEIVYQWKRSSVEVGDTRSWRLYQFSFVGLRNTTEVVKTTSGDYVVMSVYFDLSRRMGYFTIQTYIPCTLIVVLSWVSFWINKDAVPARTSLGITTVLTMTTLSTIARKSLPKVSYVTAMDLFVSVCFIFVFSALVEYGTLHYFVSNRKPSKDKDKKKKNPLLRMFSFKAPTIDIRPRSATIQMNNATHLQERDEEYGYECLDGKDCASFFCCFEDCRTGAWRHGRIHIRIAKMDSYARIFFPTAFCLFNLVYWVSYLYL
T2 sequence (P28472 whole entry): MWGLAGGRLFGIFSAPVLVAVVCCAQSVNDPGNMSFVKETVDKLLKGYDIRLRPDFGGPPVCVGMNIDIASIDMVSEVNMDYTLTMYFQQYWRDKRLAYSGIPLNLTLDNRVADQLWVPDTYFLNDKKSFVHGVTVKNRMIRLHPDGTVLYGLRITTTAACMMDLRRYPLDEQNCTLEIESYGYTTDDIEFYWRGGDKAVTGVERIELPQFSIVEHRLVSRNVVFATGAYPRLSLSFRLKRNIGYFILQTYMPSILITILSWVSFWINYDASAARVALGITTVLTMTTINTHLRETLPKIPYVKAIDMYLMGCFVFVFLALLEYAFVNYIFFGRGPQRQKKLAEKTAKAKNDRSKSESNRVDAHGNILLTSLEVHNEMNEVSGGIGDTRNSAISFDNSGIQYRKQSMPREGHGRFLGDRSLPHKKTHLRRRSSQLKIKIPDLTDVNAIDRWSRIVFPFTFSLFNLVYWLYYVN
T2 sequence (P34903 whole entry): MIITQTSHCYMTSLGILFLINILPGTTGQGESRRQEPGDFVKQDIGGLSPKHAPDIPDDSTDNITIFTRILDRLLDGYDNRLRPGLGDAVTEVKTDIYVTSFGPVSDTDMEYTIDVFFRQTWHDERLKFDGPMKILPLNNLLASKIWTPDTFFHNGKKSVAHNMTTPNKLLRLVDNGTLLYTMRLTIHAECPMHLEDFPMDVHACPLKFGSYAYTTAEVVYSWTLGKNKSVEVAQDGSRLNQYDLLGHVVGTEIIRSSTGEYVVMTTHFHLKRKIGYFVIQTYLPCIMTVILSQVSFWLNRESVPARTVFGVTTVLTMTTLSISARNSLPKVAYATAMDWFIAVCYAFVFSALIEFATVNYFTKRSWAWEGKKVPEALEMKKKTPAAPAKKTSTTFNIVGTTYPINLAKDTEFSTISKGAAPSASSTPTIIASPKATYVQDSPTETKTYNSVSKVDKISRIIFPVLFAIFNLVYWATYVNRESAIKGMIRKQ
Briefly: Binding affinity to human alpha3beta3gamma2 GABA receptor expressed in Xenopus laevis oocytes. The format is cell-based, Oocyte.

Experiment [4] deals with T3, GABA-A receptor; alpha-2/beta-3/gamma-2 (Homo sapiens, UniProt P18507+P28472+P47869).
T3 sequence (P18507 whole entry): T2 sequence (P18507 whole entry)
T3 sequence (P28472 whole entry): T2 sequence (P28472 whole entry)
T3 sequence (P47869 whole entry): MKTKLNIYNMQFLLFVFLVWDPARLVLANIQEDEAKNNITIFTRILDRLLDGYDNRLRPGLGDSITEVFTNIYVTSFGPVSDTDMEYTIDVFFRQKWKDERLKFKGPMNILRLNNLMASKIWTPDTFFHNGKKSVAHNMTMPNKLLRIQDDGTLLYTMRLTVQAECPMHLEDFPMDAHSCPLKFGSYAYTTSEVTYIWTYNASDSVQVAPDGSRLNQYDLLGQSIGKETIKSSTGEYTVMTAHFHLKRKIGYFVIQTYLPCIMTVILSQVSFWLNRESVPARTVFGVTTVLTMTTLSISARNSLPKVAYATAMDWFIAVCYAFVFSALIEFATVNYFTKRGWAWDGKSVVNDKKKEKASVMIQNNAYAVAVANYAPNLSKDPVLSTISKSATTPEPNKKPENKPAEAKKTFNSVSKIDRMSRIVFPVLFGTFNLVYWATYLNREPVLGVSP
As to the kind of experiment: Binding affinity to human alpha2beta3gamma2 GABA receptor expressed in Xenopus laevis oocytes. The format is cell-based, Oocyte.

Experiment [5] concerns the target T3, GABA-A receptor; alpha-2/beta-3/gamma-2. Briefly: Displacement of [3H]flunitrazepam from human alpha2beta3gamma2 GABA receptor in Sf9 membranes after 1 hr by liquid scintillation counting. In a few lines: (§2)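 [3H]Flunitrazepam (3 nM) competition on recombinant Sf9 membranes co-expressing α, β and γ2 subunits. Compound incubated 1 h at 4 °C in 20 mM Tris–citrate, 200 mM NaCl, pH 7.8, with membrane protein.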
(In a radioligand displacement assay an active substance lowers the binding of a labelled ligand.)

For experiment [6], the target named is T4, GABA-A receptor; alpha-1/beta-2/gamma-2 (Homo sapiens) (UniProt P14867+P47870+P18507). As to the kind of experiment: Negative allosteric modulation of human alpha1beta2gamma2 GABA receptor expressed in Xenopus laevis oocytes at 1 uM. The following applies: Oocyte. The format is cell-based.
For experiment [7], the target named is T5, GABA-A receptor; alpha-5/beta-3/gamma-2 (Homo sapiens, UniProt P18507+P28472+P31644).
T5 sequence (P18507 whole entry): T2 sequence (P18507 whole entry)
T5 sequence (P28472 whole entry): T2 sequence (P28472 whole entry)
T5 sequence (P31644 whole entry): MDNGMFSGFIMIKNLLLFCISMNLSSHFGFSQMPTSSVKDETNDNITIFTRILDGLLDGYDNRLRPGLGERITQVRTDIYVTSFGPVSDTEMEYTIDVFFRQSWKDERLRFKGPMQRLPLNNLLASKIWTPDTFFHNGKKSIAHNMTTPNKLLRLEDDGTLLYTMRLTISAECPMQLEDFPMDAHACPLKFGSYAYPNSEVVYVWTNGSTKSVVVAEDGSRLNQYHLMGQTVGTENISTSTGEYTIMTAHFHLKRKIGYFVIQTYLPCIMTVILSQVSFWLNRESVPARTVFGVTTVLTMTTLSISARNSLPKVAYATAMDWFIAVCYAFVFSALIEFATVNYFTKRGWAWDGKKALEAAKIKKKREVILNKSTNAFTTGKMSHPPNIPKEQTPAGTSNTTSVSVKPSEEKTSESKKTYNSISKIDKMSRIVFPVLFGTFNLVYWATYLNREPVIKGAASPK
As to the kind of experiment: Binding affinity to human alpha5beta3gamma2 GABA receptor expressed in Xenopus laevis oocytes. The format is cell-based, Oocyte.

Experiment [8] addresses GABA-A receptor; alpha-3/beta-3/gamma-2 (Homo sapiens) (UniProt P18507+P28472+P34903). As to the kind of experiment: Positive allosteric modulation of human alpha3beta3gamma2 GABA receptor expressed in Xenopus laevis oocytes at 1 uM. It is filed as cell-based. The following applies: Oocyte. In a few lines: as §1
The target of experiment [9] is T1, GABA-A receptor; alpha-5/beta-3/gamma-2 (Homo sapiens). Briefly: Negative allosteric modulation of human alpha5beta3gamma2 GABA receptor expressed in Xenopus laevis oocytes at 1 uM. Particulars: Oocyte. The format is cell-based. In a few lines: as §1
Experiment [10] addresses T4, GABA-A receptor; alpha-1/beta-2/gamma-2 (Homo sapiens). As to the kind of experiment: Positive allosteric modulation of human alpha1beta2gamma2 GABA receptor expressed in Xenopus laevis oocytes at 1 uM. The format is cell-based. Particulars: Oocyte. In outline:
as §1

The target is the same in experiment [11]. As to the kind of experiment: Effect on human alpha1beta2gamma2 GABA receptor expressed in Xenopus laevis oocytes at 10 uM. The format is cell-based. The following applies: Oocyte.
The target of experiment [12] is T5, GABA-A receptor; alpha-5/beta-3/gamma-2. Briefly: Displacement of [3H]flunitrazepam from human alpha5beta3gamma2 GABA receptor in Sf9 membranes after 1 hr by liquid scintillation counting. In a few lines:
as §2

Regarding `Nc1c(C(=O)N2CCC2)nnc2c(-c3ncccn3)c(F)ccc12`, the Activity in experiment [1] is 10%; in experiment [2] it was 8%.
In general, EC50 refers to the concentration that produces a half-maximal response. What is called Ki is the dissociation constant of the complex between target and ligand, obtained from inhibition or displacement. A higher Ki goes with a looser hold on the target. Turning to `CCCNC(=O)c1nnc2c(-c3ncccn3)cccc2c1N`, the EC50 in experiment [3] came to 379 nM; in experiment [4], 104 nM; in experiment [7] it was 1130 nM. Also, the Ki in [5] is 380 nM. For the same compound, the Activity in experiment [6] worked out at 5%; in [8], 41%.
For `Nc1c(C(=O)N2CC(F)(F)C2)nnc2c(-c3ncccn3)cccc12`, the Activity was determined as 4% in experiment [9] and 6% in experiment [2].
Turning to `CN1C(=O)CN=C(c2ccccc2)c2cc(Cl)ccc21`, the Activity stood at 192% in [10], 153% in experiment [1], 177% in experiment [2] and 207% in [8].
Regarding `Nc1c2c(nc3c(-c4ncccn4)cccc13)CN(C1CCC1)C2=O`, the Activity was 1% in experiment [10]; 46% and 32% in experiment [9]; 44% and 38% in [2]; 40% in [8]. The EC50 stood at 77 nM in [3], 34 nM in experiment [4] and 206 nM in [7]. Besides, the result in [11] was inactive. The Ki in experiment [12] came to 14 nM; in [5], 8.3 nM.
Take `Nc1c(C(=O)NC2CC2)nnc2c(-c3ncccn3)c(F)ccc12`: the Activity in [1] was found to be 2%; in experiment [2], 39%.
With `Nc1c(C(=O)NC2CC2)nnc2c(-c3ncccn3)cccc12`, the figures for the Activity in [9] and in experiment [2] were 5% and 54%, respectively.
